In ChEMBL document CHEMBL3627671, “Novel derivatives of nitro-substituted salicylic acids: Synthesis, antimicrobial activity and cytotoxicity” (Bioorg Med Chem, 2015):
≈ marks a conversion by molar mass, not a printed value.

Columns and labels:
Type in all cases: functional
[1] = system: Mycobacterium tuberculosis; experiment: Antimycobacterial activity against Mycobacterium tuberculosis H37Rv 331/88 after 14 days; settings: H37Rv 331/88, 336 h
[2] = system: Mycobacterium tuberculosis; experiment: Antimycobacterial activity against Mycobacterium tuberculosis H37Rv 331/88 after 21 days; settings: H37Rv 331/88, 504 h
Mycobacterium avium [3] = experiment: Antimycobacterial activity against Mycobacterium avium 330/80 after 14 days; settings: 330/80, 336 h
Mycobacterium avium [4] = experiment: Antimycobacterial activity against Mycobacterium avium 330/80 after 21 days; settings: 330/80, 504 h
Mycobacterium kansasii [5] = experiment: Antimycobacterial activity against Mycobacterium kansasii 235/80 after 7 days; settings: 235/80, 168 h
Procedure, shortened: (§1)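 Šula's semisynthetic medium micromethod at 37 °C, read after 7, 14 and 21 days. The 1.0 McFarland suspension was diluted 10^-4. MIC determined. 6509/96 is a clinical isolate.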

Mycobacterium kansasii [6] = experiment: Antimycobacterial activity against Mycobacterium kansasii 235/80 after 14 days; settings: 235/80, 336 h; procedure, shortened: as §1
Mycobacterium kansasii [7] = experiment: Antimycobacterial activity against Mycobacterium kansasii 235/80 after 21 days; settings: 235/80, 504 h; procedure, shortened: as §1
Mycobacterium kansasii [8] = experiment: Antimycobacterial activity against Mycobacterium kansasii 6509/96 after 7 days; settings: 6509/96, 168 h; procedure, shortened: as §1
Mycobacterium kansasii [9] = experiment: Antimycobacterial activity against Mycobacterium kansasii 6509/96 after 14 days; settings: 6509/96, 336 h; procedure, shortened: as §1
Mycobacterium kansasii [10] = experiment: Antimycobacterial activity against Mycobacterium kansasii 6509/96 after 21 days; settings: 6509/96, 504 h; procedure, shortened: as §1

SMILES	MIC [1] [µM]	MIC [2] [µM]	MIC (Mycobacterium avium [3]) [µM]	MIC (Mycobacterium avium [4]) [µM]	MIC (Mycobacterium kansasii [5]) [µM]	MIC (Mycobacterium kansasii [6]) [µM]	MIC (Mycobacterium kansasii [7]) [µM]	MIC (Mycobacterium kansasii [8]) [µM]	MIC (Mycobacterium kansasii [9]) [µM]	MIC (Mycobacterium kansasii [10]) [µM]
O=C(Nc1cccc(I)c1)c1cccc([N+](=O)[O-])c1O	62.5 (≈ 24 µg/mL)	62.5 (≈ 24 µg/mL)	500 (≈ 192 µg/mL)	500 (≈ 192 µg/mL)	62.5 (≈ 24 µg/mL)	125 (≈ 48 µg/mL)	125 (≈ 48 µg/mL)	125 (≈ 48 µg/mL)	125 (≈ 48 µg/mL)	125 (≈ 48 µg/mL)
O=C(Nc1cccc([N+](=O)[O-])c1)c1cccc([N+](=O)[O-])c1O	62.5 (≈ 19 µg/mL)	62.5 (≈ 19 µg/mL)	> 500	> 500	62.5 (≈ 19 µg/mL)	250 (≈ 75.8 µg/mL)	250 (≈ 75.8 µg/mL)	62.5 (≈ 19 µg/mL)	250 (≈ 75.8 µg/mL)	250 (≈ 75.8 µg/mL)
O=C(Nc1cccc(Br)c1)c1cccc([N+](=O)[O-])c1O	62.5 (≈ 21.1 µg/mL)	62.5 (≈ 21.1 µg/mL)	250 (≈ 84.3 µg/mL)	250 (≈ 84.3 µg/mL)	62.5 (≈ 21.1 µg/mL)	125 (≈ 42.1 µg/mL)	125 (≈ 42.1 µg/mL)	125 (≈ 42.1 µg/mL)	125 (≈ 42.1 µg/mL)	125 (≈ 42.1 µg/mL)
O=C(Nc1ccc([N+](=O)[O-])c(C(F)(F)F)c1)c1cccc([N+](=O)[O-])c1O	16 (≈ 5.94 µg/mL)	16 (≈ 5.94 µg/mL)	250 (≈ 92.8 µg/mL)	500 (≈ 186 µg/mL)	32 (≈ 11.9 µg/mL)	62.5 (≈ 23.2 µg/mL)	125 (≈ 46.4 µg/mL)	32 (≈ 11.9 µg/mL)	62.5 (≈ 23.2 µg/mL)	62.5 (≈ 23.2 µg/mL)
O=C(Nc1cccc(F)c1)c1cccc([N+](=O)[O-])c1O	62.5 (≈ 17.3 µg/mL)	62.5 (≈ 17.3 µg/mL)	500 (≈ 138 µg/mL)	500 (≈ 138 µg/mL)	62.5 (≈ 17.3 µg/mL)	125 (≈ 34.5 µg/mL)	250 (≈ 69.1 µg/mL)	125 (≈ 34.5 µg/mL)	250 (≈ 69.1 µg/mL)	250 (≈ 69.1 µg/mL)
O=C(Nc1cccc(Cl)c1)c1cccc([N+](=O)[O-])c1O	62.5 (≈ 18.3 µg/mL)	62.5 (≈ 18.3 µg/mL)	500 (≈ 146 µg/mL)	500 (≈ 146 µg/mL)	62.5 (≈ 18.3 µg/mL)	125 (≈ 36.6 µg/mL)	250 (≈ 73.2 µg/mL)	125 (≈ 36.6 µg/mL)	125 (≈ 36.6 µg/mL)	125 (≈ 36.6 µg/mL)
